We go through 9 molecules from ChEMBL document CHEMBL4041484, “Semisynthesis and Structure-Activity Studies of Uncarinic Acid C Isolated from Uncaria rhynchophylla as a Specific Inhibitor of the Nucleation Phase in Amyloid β42 Aggregation” (J Nat Prod, 2016).

Data set [1] has as its target Amyloid-beta precursor protein (Homo sapiens) (UniProt P05067). In words: Inhibition of HFIP pretreated Abeta42 (unknown origin) aggregation at nucleation phase assessed as time required for nucleation of Abeta42 at 50 uM by Thioflavin-T fluorescence assay. The method, boiled down: (§1)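 Aβ42 was held at 250 μM in HFIP for 30 min at room temperature, sonicated 5 min, dried under reduced pressure, then redissolved in 0.1% NH4OH. It was incubated at 25 μM with compound at 50 μM in PBS, pH 7.4, at 37 °C, sampled periodically over time. Th-T (5.0 μM, Gly-NaOH pH 8.5) fluorescence was read at ex 430/em 485 nm. Means ± SD, n = 8.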

For data set [2] the target is unchanged. In words: Inhibition of HFIP pretreated Abeta42 (unknown origin) aggregation at nucleation phase assessed as time delay for Abeta42 aggregation velocity at 50 uM by sedimentation assay. In outline:
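HFIP-pretreated Aβ42 (25 μM) and compound (50 μM) were incubated in PBS, pH 7.4, at 37 °C over a time course. Samples were centrifuged at 15 000 rpm, 4 °C, 10 min. Supernatant Aβ42 was quantified by reversed-phase HPLC (ODS, 10–50% CH3CN in 0.1% NH4OH over 30 min, 1.0 mL/min, UV detection). Means ± SE, n = 2.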

For data set [3] the target is unchanged. Kind of data set: Inhibition of Abeta42 (unknown origin) aggregation at early stage incubated for 8 hrs by Thioflavin-T fluorescence assay. The method, boiled down:
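Synthetic Aβ42 (250 μM stock in 0.1% NH4OH), final 25 μM, with compound at 50 μM final (5 mM ethanol stock) in PBS (50 mM sodium phosphate, 100 mM NaCl, pH 7.4), 37 °C for 8 h. An aliquot was mixed with 5.0 μM Th-T in 5.0 mM Gly-NaOH, pH 8.5, and read at ex 430/em 485 nm. Eight points were measured per time.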

Data set [4] is described as follows: Solubility of the compound in phosphate-buffered saline at pH 7.4 at 50 uM. It is filed as physicochemical. To be noted: buffer, pH 7.4, 50 µM.
For data set [5], the target named is Amyloid-beta precursor protein (Homo sapiens) (UniProt P05067). Kind of data set: Inhibition of HFIP pretreated Abeta42 (unknown origin) aggregation at nucleation phase at 50 uM by Thioflavin-T fluorescence assay. In outline:
as §1

For data set [6] the target is unchanged. Kind of data set: Inhibition of HFIP pretreated Abeta42 (unknown origin) aggregation at elongation phase at 50 uM by Thioflavin-T fluorescence assay. In outline:
as §1

The source made the active and inactive calls. No cut-off for these calls is given here.

Sequence of Amyloid-beta precursor protein (Homo sapiens) (P05067 whole entry): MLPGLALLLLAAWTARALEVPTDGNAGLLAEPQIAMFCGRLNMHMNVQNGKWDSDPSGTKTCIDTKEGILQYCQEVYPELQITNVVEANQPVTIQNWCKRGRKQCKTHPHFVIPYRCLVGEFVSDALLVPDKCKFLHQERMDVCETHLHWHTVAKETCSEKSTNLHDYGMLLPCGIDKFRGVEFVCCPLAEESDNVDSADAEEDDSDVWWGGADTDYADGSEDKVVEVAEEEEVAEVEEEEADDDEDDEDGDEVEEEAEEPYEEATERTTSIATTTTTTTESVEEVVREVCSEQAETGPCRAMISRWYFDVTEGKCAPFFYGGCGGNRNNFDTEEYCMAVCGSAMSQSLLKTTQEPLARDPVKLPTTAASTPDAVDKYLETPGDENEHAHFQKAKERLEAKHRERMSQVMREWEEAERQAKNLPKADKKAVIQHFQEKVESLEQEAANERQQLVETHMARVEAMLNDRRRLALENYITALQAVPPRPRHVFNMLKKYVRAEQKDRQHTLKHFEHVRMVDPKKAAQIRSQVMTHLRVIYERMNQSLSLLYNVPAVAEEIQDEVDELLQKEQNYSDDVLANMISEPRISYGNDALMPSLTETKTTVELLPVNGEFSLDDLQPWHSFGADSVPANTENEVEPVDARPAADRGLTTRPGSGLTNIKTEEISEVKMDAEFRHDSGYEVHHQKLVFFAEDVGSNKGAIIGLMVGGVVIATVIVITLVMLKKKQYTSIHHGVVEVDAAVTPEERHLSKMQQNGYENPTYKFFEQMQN

On to `COc1cc(/C=C/C(=O)OC[C@@]23CC[C@@]4(C(=O)O)CC[C@@H](C)[C@H](C)[C@H]4C2=CC[C@@H]2[C@@]4(C)CC[C@H](O)C(C)(C)[C@@H]4CC[C@]23C)ccc1O`, for which the figures for the TIME in data set [1] and in data set [2] were 12 h and 8 h, respectively. In data set [3], the inhibition result is “Active”. The solubility result in data set [4] is “Soluble”.
Regarding `CC(=O)OC[C@@]12CC[C@@]3(C(=O)O)CC[C@@H](C)[C@H](C)[C@H]3C1=CC[C@@H]1[C@@]3(C)CC[C@H](O)C(C)(C)[C@@H]3CC[C@]12C`, the inhibition result in data set [5] and in data set [6] was “inactive” each time.
Take `COC(=O)[C@]12CC[C@@H](C)[C@H](C)[C@H]1C1=CC[C@@H]3[C@@]4(C)CC[C@H](O)C(C)(C)[C@@H]4CC[C@@]3(C)[C@]1(COC(=O)/C=C/c1ccc(O)c(OC)c1)CC2`: the inhibition entry in data set [5] and in data set [6] was “inactive” throughout.
As for `COc1cc(/C=C/C(=O)OC[C@@]23CC[C@@]4(C(=O)O)CCC(C)(C)C[C@H]4C2=CC[C@@H]2[C@@]4(C)CC[C@H](O)C(C)(C)[C@@H]4CC[C@]23C)ccc1O`, the TIME in data set [1] was determined as 10 h. In data set [3], the inhibition result is “Active”. Besides, the solubility entry in data set [4] is “Soluble”.
Turning to `COc1cc(/C=C/C(=O)OC[C@@]23CC[C@@]4(CO)CC[C@@H](C)[C@H](C)[C@H]4C2=CC[C@@H]2[C@@]4(C)CC[C@H](O)C(C)(C)[C@@H]4CC[C@]23C)ccc1O`, the inhibition result in data set [5] and in data set [6] was “inactive” each time.
On to `COc1cc(/C=C\C(=O)OC[C@@]23CC[C@@]4(C(=O)O)CCC(C)(C)C[C@H]4C2=CC[C@@H]2[C@@]4(C)CC[C@H](O)C(C)(C)[C@@H]4CC[C@]23C)ccc1O`, for which the TIME in data set [1] stood at 10 h. In data set [3], the inhibition result was “Active”. In addition, in data set [4], the solubility entry is recorded as “Soluble”.
For the molecule `C[C@H]1[C@H](C)CC[C@]2(C(=O)O)CC[C@]3(C)C(=CC[C@@H]4[C@@]5(C)CC[C@H](O)C(C)(C)[C@@H]5CC[C@]43C)[C@H]12`, the inhibition entry in data set [5] and in data set [6] was “inactive” each time.
Regarding `COc1cc(/C=C\C(=O)OC[C@@]23CC[C@@]4(C(=O)O)CC[C@@H](C)[C@H](C)[C@H]4C2=CC[C@@H]2[C@@]4(C)CC[C@H](O)C(C)(C)[C@@H]4CC[C@]23C)ccc1O`, the TIME in data set [1] was 10 h. In addition, in data set [3], the inhibition entry is “Active”. In data set [4], the solubility entry was “Soluble”.
As for `C[C@H]1[C@H](C)CC[C@]2(C(=O)O)CC[C@]3(CO)C(=CC[C@@H]4[C@@]5(C)CC[C@H](O)C(C)(C)[C@@H]5CC[C@]43C)[C@H]12`, the inhibition result in data set [5] and in data set [6] was “inactive” in each case.
